Source: PMC3984478 (Cancer cell, 2012)

Columns and labels:
U2932 cells = test: Growth inhibition, ATP-based luminescent assay; type: cell-based, human; conditions: 48 hr
Summary of the method: (§1)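 Cells received a single dose of test compound over a concentration range and proliferation was read at 48 hr by luminescent ATP quantification. Luminescence was converted to cell number using per-line standard curves built from trypan blue counts. Viability was normalised to controls and expressed as 1 − fractional viability, and GI25/GI50 were fitted. Experiments were run three times in triplicate.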

[1] = test system: nuclear c-REL in HBL-1 cells; test: c-REL flow cytometry of whole cells or isolated nuclei; type: cell-based, human; conditions: 200 nM MI-2 or 50 µM Z-VRPR-FMK, 24 hr
Summary of the method: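 HBL-1 cells were exposed for 24 hr to 200 nM test compound, to 50 µM Z-VRPR-FMK as positive control, or to vehicle. c-REL was then measured by flow cytometry in whole cells and in isolated nuclei.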

HBL-1 cells [2] = test: Growth inhibition, ATP-based luminescent assay; type: cell-based, human
Summary of the method: as §1

[3] = test system: GCB-DLBCL cell lines (OCI-Ly7 and OCI-Ly1); test: Growth inhibition, ATP-based luminescent assay; type: cell-based, human; conditions: 48 hr
Summary of the method: as §1

TMD8 cells = test: Growth inhibition, ATP-based luminescent assay; type: cell-based, human
Summary of the method: as §1

HLY-1 cells = test: Growth inhibition, ATP-based luminescent assay; type: cell-based, human; conditions: 48 hr
Summary of the method: as §1

OCI-Ly3 cells = test: Growth inhibition, ATP-based luminescent assay; type: cell-based, human; conditions: 48 hr
Summary of the method: as §1

OCI-Ly10 cells = test: Growth inhibition, ATP-based luminescent assay; type: cell-based, human; conditions: 48 hr
Summary of the method: as §1

[4] = test system: primary human non-GCB DLBCL cells; test: Primary human DLBCL ex vivo viability, trypan blue; type: cell-based; conditions: 0.8 µM, 48 hr
Summary of the method: (§2)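 Single-cell suspensions came from lymph-node biopsies of five DLBCL patients, prepared by physical disruption and density-gradient separation. GCB versus non-GCB status was assigned by Hans-criteria IHC. Cells were cultured in RPMI with 20% FBS and antibiotics and exposed to 0.8 µM test compound (1 µM for one patient) or DMSO in quadruplicate for 48 hr. Cell number and viability were counted by trypan blue and normalised to vehicle.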

TMD8 xenografts = test: TMD8 xenograft in NOD-SCID mice; type: in vivo; conditions: IP 25 mg/kg/day, 14 injections
Summary of the method: (§3)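 Eight-week-old male NOD-SCID (NOD.CB17-Prkdcscid/J) mice received 10^7 low-passage cells subcutaneously in 50% Matrigel in the right flank. At an average tumour size of 120 mm3, mice were randomised to test compound 25 mg/kg/day IP or vehicle (5% DMSO) for 14 consecutive days and sacrificed 24 hr after the 14th injection. Caliper volume, (smallest diameter² × largest)/2, was taken three times weekly. Ki-67 IHC was counted per high-power field.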

[5] = target: paracaspase domain of MALT1 (residues 329–728) (Homo sapiens, UniProt Q9UDY8); test: HSQC NMR binding
[6] = test system: NF-κB reporter in 293T cells expressing MALT1 WT; test: NF-κB reporter assay, PMA/ionomycin, BCL10 + MALT1 WT; type: cell-based; conditions: 2 µM pretreatment 30 min, PMA/ionomycin 2 hr
[7] = test system: NF-κB reporter activity in HBL-1 cells; test: NF-κB reporter assay in HBL-1; type: cell-based, human; conditions: 200 nM
Summary of the method: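 NF-κB luciferase reporter in HBL-1 cells treated with 200 nM test compound, 50 µM Z-VRPR-FMK or vehicle for 8 and 24 hr. Activity is given as % of vehicle, normalised to an internal control. Statistics used ANOVA with Bonferroni post-test.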

HBL-1 cells [8] = test: Recovery of cells after a single dose; type: cell-based, human; conditions: 0.2 µM dose level
[9] = target: MALT1 paracaspase domain (329–728) (Homo sapiens, UniProt Q9UDY8); test: LC-MS covalent modification; type: binding
[10] = test system: ABC-DLBCL cell lines HBL-1 and TMD8, GCB-DLBCL cell line OCI-Ly1; parameters: species or system human; conditions: 48 hr, cell-based assays
Summary of the method: as §1

[11] = test system: Z-VRPR-FMK signature genes in HBL-1 and TMD8 cell lines; test: Gene expression profiling, GSEA; type: cell-based, human; conditions: GI50 concentrations (HBL-1 200 nM; TMD8 500 nM), 8 hr
OCI-Ly1 = test: CFSE dilution proliferation assay; type: cell-based, human; conditions: increasing concentrations, 48, 72, and 96 hr
Summary of the method: (§4)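 Cells were exposed to increasing concentrations of test compound, and CFSE dilution was read by flow cytometry at 48, 72 and 96 hr. 2 × 10^4 cells were acquired per sample, and DAPI staining was used to gate viable cells for analysis.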

[12] = test system: nuclear c-REL and p65 in HBL-1 and TMD8 cells; test: Western blots for c-REL and p65 in nuclear extracts; type: cell-based, human; conditions: 24 hr, 200 nM for HBL-1 and 500 nM for TMD8
Summary of the method: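 Nuclear extracts were prepared from HBL-1 cells (200 nM test compound) and TMD8 cells (500 nM) after 24 hr treatment and immunoblotted for c-REL and p65.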

[13] = test system: primary human GCB DLBCL cells; test: Primary human DLBCL ex vivo viability, trypan blue; type: cell-based; conditions: 0.8 µM, 48 hr
Summary of the method: as §2

[14] = test system: NF-κB reporter in 293T cells expressing MALT1 C464A; test: NF-κB reporter assay, PMA/ionomycin, BCL10 + MALT1 C464A; type: cell-based; conditions: 2 µM pretreatment 30 min, PMA/ionomycin 2 hr
OCI-Ly1 xenografts = test: OCI-Ly1 xenograft in NOD-SCID mice; type: in vivo; conditions: IP 25 mg/kg/day, 14 injections
Summary of the method: as §3

HBL-1 cells [15] = test: BrdU incorporation-DAPI cell cycle; type: cell-based, human; conditions: 24 and 48 hr
Summary of the method: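 HBL-1 cells were treated with test compound for 24 and 48 hr, then pulse-labelled with BrdU and co-stained with DAPI. Cell-cycle phases (S, G1-0, sub-G0) were read by flow cytometry. Data are mean ± SD of two independent experiments.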

caspase-9 = caspase-9 (Homo sapiens, UniProt P55211); test: Caspase selectivity; type: biochemical
[16] = test system: MALT1-mediated cleavage of CYLD in HBL-1 cells; test: MALT1 cleavage of CYLD, western blotting and densitometry; type: cell-based, human
HBL-1 and TMD8 cells = test: Trypan blue cell number and Annexin V+ DAPI− apoptosis time course, 14 days; type: cell-based, human; conditions: treated daily at GI25 and GI50, 14 days
Summary of the method: (§5)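 Cell lines were dosed with test compound every 24 hr. Every 48 hr for 14 days, cells were counted by trypan blue exclusion and apoptosis was measured as Annexin V+ DAPI− by flow cytometry. Cell number is expressed as % of vehicle at each time point.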

caspase-8 = caspase-8 (Homo sapiens, UniProt Q14790); test: Caspase selectivity; type: biochemical
[17] = test system: MALT1 substrate cleavage in HBL-1 and TMD8 cell lines; test: Cleavage of MALT1 substrates A20, BCL10, RELB, western blot with MG-132; type: cell-based, human; conditions: 2 µM, 30 min, then 5 µM MG-132 for 1 or 2 hr
Summary of the method: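 HBL-1 and TMD8 cells were pretreated for 30 min with 2 µM test compound or vehicle. Proteasome inhibitor MG-132 (5 µM) was then added for a further 1 or 2 hr so that cleaved substrate forms could accumulate. Western blots were probed for A20, RELB and BCL10, and cleavage products were identified by band position.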

[18] = target: LZ-MALT1 (recombinant MALT1 (340–789) fused with a leucine zipper dimerization motif) (Homo sapiens, UniProt Q9UDY8); test: LZ-MALT1 fluorescence activity assay; type: biochemical; conditions: preincubation with compound before Ac-LRSR-AMC
Summary of the method: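 Recombinant MALT1 (340–789) fused to a leucine zipper dimerization motif was preincubated with test compound (0–25 µM) for 5–90 min. Ac-LRSR-AMC substrate was then added, and AMC release was read by fluorescence at 360 nm excitation and 465 nm emission. Percent inhibition was normalized and plotted against preincubation time.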

caspase-3/7 activity = test: Cell-based caspase-3/7 activity and apoptosis inhibition; conditions: at concentrations that suppress MALT1
OCI-Ly1 cells = test: Trypan blue cell number and Annexin V+ DAPI− apoptosis time course, 14 days; type: cell-based, human; conditions: treated daily at the doses used for TMD8, 14 days
Summary of the method: as §5

HBL-1 xenografts = test: HBL-1 xenograft in NOD-SCID mice; type: in vivo; conditions: IP 25 mg/kg/day, 14 injections
Summary of the method: as §3

caspase-3 = caspase-3 (Homo sapiens, UniProt P42574); test: Caspase selectivity; type: biochemical
C57BL/6 mice = test: Toxicity in mice; type: in vivo
[19] = test system: ABC-DLBCL cell lines HBL-1 and TMD8; test: Caspase-3/7 cleavage assay; type: cell-based, human
Summary of the method: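 Caspase-3/7 cleavage assay run within 48 hr of exposure to increasing concentrations of test compound.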

[20] = test system: HBL-1, TMD8, and OCI-Ly10; test: CFSE dilution proliferation assay; type: cell-based, human; conditions: increasing concentrations, 48, 72, and 96 hr
Summary of the method: as §4

[21] = target: MALT1 active site mutant C464A (Homo sapiens, UniProt Q9UDY8, C464A); test: LC-MS covalent modification, mutant; type: binding
HBL-1 cells [22] = test: Intracellular concentration by LC-MS; type: in vitro ADME, human
Summary of the method: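 HBL-1 cells were exposed to 0.02, 0.2 or 2 µM test compound for 2 hr, washed three times, and intracellular compound was quantified by LC-MS. For free-drug kinetics, cells at 0.2 µM were sampled at 30 min and at 2, 6, 12, 24 and 48 hr.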

Sequence of caspase-9 (P55211 whole entry, species assumed): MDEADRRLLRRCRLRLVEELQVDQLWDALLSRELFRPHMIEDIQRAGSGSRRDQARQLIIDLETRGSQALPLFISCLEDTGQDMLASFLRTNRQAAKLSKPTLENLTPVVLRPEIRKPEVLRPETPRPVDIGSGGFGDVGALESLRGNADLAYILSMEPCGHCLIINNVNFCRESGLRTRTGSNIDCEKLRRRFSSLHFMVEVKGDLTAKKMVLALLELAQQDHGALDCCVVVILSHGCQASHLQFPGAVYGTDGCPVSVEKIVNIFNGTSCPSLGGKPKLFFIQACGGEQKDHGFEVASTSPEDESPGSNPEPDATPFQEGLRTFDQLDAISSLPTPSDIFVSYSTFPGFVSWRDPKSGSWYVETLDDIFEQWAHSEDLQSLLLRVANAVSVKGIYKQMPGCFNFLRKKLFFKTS
Sequence of caspase-8 (Q14790 217-374 limits assumed): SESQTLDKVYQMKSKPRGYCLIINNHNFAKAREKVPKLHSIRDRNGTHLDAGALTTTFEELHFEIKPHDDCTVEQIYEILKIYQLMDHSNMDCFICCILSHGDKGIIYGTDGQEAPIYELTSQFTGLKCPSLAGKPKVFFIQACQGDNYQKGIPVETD
Sequence of caspase-8 (Q14790 385-479 limits assumed): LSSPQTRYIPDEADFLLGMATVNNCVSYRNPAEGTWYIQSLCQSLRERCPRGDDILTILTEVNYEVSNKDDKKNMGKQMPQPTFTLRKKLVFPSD
Sequence of caspase-3 (P42574 29-175 limits assumed, species assumed): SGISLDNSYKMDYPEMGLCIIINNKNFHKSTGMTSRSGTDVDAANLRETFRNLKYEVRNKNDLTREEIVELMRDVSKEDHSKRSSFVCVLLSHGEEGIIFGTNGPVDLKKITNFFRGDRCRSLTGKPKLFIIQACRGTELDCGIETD
Sequence of caspase-3 (P42574 176-277 limits assumed, species assumed): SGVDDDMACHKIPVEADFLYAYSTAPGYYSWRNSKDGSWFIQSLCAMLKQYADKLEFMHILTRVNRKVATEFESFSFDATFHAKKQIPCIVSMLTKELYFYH

Z-VRPR-FMK [reference compound]
response of proliferation (U2932 cells; 50 µM): relatively little response | nuclear c-REL (flow cytometry) [1]: reduced nuclear c-REL to a similar extent | response of proliferation (HBL-1 cells [2]; 50 µM, 48 hr): inhibition of proliferation | response of proliferation ([3]; 50 µM): did not respond | response of proliferation (TMD8 cells; 50 µM, 48 hr): inhibition of proliferation | response of proliferation (HLY-1 cells; 50 µM): relatively little response | response of proliferation (OCI-Ly3 cells; 50 µM): inhibition of proliferation | response of proliferation (OCI-Ly10 cells; 50 µM): inhibition of proliferation

COCCOc1nc(-c2ccc(Cl)c(Cl)c2)n(-c2ccc(NC(=O)CCl)cc2)n1 [MI-2]
response of primary cases (cell number and viability) [4]: two of the non-GCB cases responded | apoptotic cells (TUNEL) relative to vehicle (TMD8 xenografts): significant increase in apoptotic cells | proliferation (Ki-67 staining) compared to vehicle (TMD8 xenografts): significant decrease in proliferation | tumor growth versus vehicle (TMD8 xenografts): profoundly suppressed the growth | binding by HSQC NMR [5]: robust interaction | NF-κB induction by PMA/ionomycin [6]: significantly inhibited NF-κB induction | reduction in NF-κB reporter activity ([7]; 8 hr): 20% | reduction in NF-κB reporter activity ([7]; 24 hr): 50% | recovery of cells (HBL-1 cells [8]): only started to become evident after 48 hr | covalent binding by LC-MS [9]: can bind covalently to MALT1 | growth inhibition (U2932 cells; U2932, single dose): resistant | 25% growth-inhibitory concentration (GI25) [10]: high-nanomolar range | enrichment of Z-VRPR-FMK signature (GSEA) [11]: significantly enriched among genes downregulated after MI-2 treatment | proliferation (CFSE dilution) (OCI-Ly1): did not affect OCI-Ly1 | nuclear c-REL (western blot) [12]: clear reduction of nuclear c-REL | nuclear p65 levels (western blot) [12]: did not affect p65 levels | response of primary cases (cell number and viability) [13]: none of the GCBs did | nuclear c-REL (flow cytometry) [1]: reduced nuclear c-REL to a similar extent | NF-κB induction by PMA/ionomycin [14]: did not significantly affect | apoptotic cells (TUNEL) relative to vehicle (OCI-Ly1 xenografts): not in OCI-Ly1 xenografts | proliferation (Ki-67 staining) compared to vehicle (OCI-Ly1 xenografts): no difference | tumor growth versus vehicle (OCI-Ly1 xenografts): no effect on the growth | cell cycle (BrdU-DAPI) (HBL-1 cells [15]): dose-dependent decrease in S phase | activity against caspase-9 (caspase-9): little activity | inhibition of MALT1 cleavage of CYLD ([16]; HBL-1, 5 µM for 8 hr, Z-VRPR-FMK 50 µM positive control): most potent compound | MALT1-mediated cleavage of CYLD ([16]; HBL-1, increasing concentrations, 24 hr): dose-dependent decrease in MALT1-mediated cleavage | GI50 (HBL-1 cells [2]; HBL-1): 200 nM | cell number and apoptosis (HBL-1 and TMD8 cells): profoundly suppressed | activity against caspase-8 (caspase-8): little activity | cleavage of A20, BCL10, and RELB [17]: diminished the abundance of cleaved forms and/or increased the abundance of full-length proteins | growth inhibition ([3]; two GCB-DLBCL cell lines, single dose): resistant | GI50 (TMD8 cells; TMD8): 500 nM | inhibition reached [18]: ~100% | inhibition of caspase-3/7 activity or apoptosis in cell-based assays (caspase-3/7 activity): did not inhibit | cell number and apoptosis (OCI-Ly1 cells): no effect on OCI-Ly1 cells | apoptotic cells (TUNEL) relative to vehicle (HBL-1 xenografts): significant increase in apoptotic cells | c-REL nuclear protein in tumor sections (HBL-1 xenografts): reduced c-REL nuclear protein | proliferation (Ki-67 staining) compared to vehicle (HBL-1 xenografts): significant decrease in proliferation | tumor growth versus vehicle (HBL-1 xenografts): profoundly suppressed the growth | activity against caspase-3 (caspase-3): little activity | growth inhibition (HLY-1 cells; HLY-1, single dose): resistant | Complete peripheral blood counts, biochemistry, and liver function tests (C57BL/6 mice; daily IP 25 mg/kg over 14 days): normal | toxicity 1: physical indicators of sickness (C57BL/6 mice; daily IP, increasing doses 0.05 to 25 mg/kg over 10 days, cumulative 51.1 mg/kg): no evidence of lethargy, weight loss | apoptosis (caspase-3/7 cleavage) [19]: dose-dependent apoptosis within 48 hr | proliferation (CFSE dilution) [20]: substantially inhibited proliferation | GI50 (OCI-Ly3 cells; OCI-Ly3, single dose): 400 nM | covalent binding by LC-MS [21]: markedly reduced covalent binding | GI50 (OCI-Ly10 cells; OCI-Ly10, single dose): 400 nM | intracellular concentration (HBL-1 cells [22]; HBL-1, 0.2 µM, 2 hr): 5 µM | free intracellular drug (HBL-1 cells [22]; HBL-1, 0.2 µM, by 12 hr): virtually no detectable free MI-2 | increase in intracellular concentration (HBL-1 cells [22]; HBL-1 exposed to 0.02, 0.2, or 2 µM for 2 hr, washed three times): 18- to 30 fold
